Assay results reported in ChEMBL document CHEMBL4316633, “The Antiangiogenic Activity of Naturally Occurring and Synthetic Homoisoflavonoids from the Hyacinthaceae ( sensu APGII)” (J Nat Prod, 2019).
Activity calls are given as the source filed them. No cut-off for these calls is given here.

Columns and labels:
[1] = Cytotoxicity against human Y79 cells assessed as reduction in cell number incubated for 44 hrs by alamar blue based fluorescence assay
[2] = Antiproliferative activity against HREC assessed as reduction in cell number incubated for 44 hrs by alamar blue based fluorescence assay; assay type: functional; details: Homo sapiens
[3] = Antiproliferative activity against HUVEC assessed as reduction in cell number incubated for 44 hrs by alamar blue based fluorescence assay; details: human, HUVEC cells
How it was run: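 Primary endothelial cells (HRECs, HUVECs; passage 5–8) in EGM-2; 2,500 cells seeded, 24 h at 37°C, 5% CO2, then compounds 0.5 nM–500 μM for 44 h. alamarBlue added 4 h, fluorescence ex 560/em 590 nm.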

[4] = Cytotoxicity against human 92-1 cells assessed as reduction in cell number incubated for 44 hrs by alamar blue based fluorescence assay
Homo sapiens [5] = species: Homo sapiens; test: Antiangiogenic activity against HREC assessed as reduction in tube formation at 0.01 to 0.1 uM incubated for 8 hrs by matrigel based tube formation assay; assay type: functional
How it was run: (§1)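 HRECs (passage 5–8), 15,000 cells in EGM-2 medium, plated on Matrigel basement membrane coat with DMSO vehicle or graded compound concentrations; SH-11037 as positive control. Images taken after 8 h; tubule length quantified by Angiogenesis Analyzer macros and expressed relative to DMSO control. Mean ± SEM, n=3–6 wells, duplicate experiments; one-way ANOVA with Dunnett's test.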

[6] = Antiproliferative activity against human ARPE19 assessed as reduction in cell number incubated for 44 hrs by alamar blue based fluorescence assay; details: ARPE-19 cells
Homo sapiens [7] = species: Homo sapiens; test: Antiangiogenic activity against HREC assessed as reduction in tube formation at 0.01 to 0.1 nM incubated for 8 hrs by matrigel based tube formation assay; assay type: functional; how it was run: as §1
Homo sapiens [8] = species: Homo sapiens; test: Antiangiogenic activity against HREC assessed as reduction in tube formation incubated for 8 hrs by matrigel based tube formation assay; assay type: functional; how it was run: as §1
Homo sapiens [9] = species: Homo sapiens; test: Antiangiogenic activity against HREC assessed as reduction in tube formation at 0.05 to 0.5 uM incubated for 8 hrs by matrigel based tube formation assay; assay type: functional; how it was run: as §1

SMILES | GI50 at 44 h [1] [µM] | GI50 [2] [µM] | GI50 at 44 h [3] [µM] | GI50 at 44 h [4] [µM] | inhibition (Homo sapiens [5]) | GI50 at 44 h [6] [µM] | inhibition (Homo sapiens [7]) | inhibition (Homo sapiens [8]) | inhibition (Homo sapiens [9])
COc1cc2c(cc1O)C[C@]21COc2cc(OC(C)=O)cc(O)c2C1=O | > 100 | > 100 | > 100 | > 100 |  |  |  |  | 
O=C1CCOc2cc(O)cc(O)c21 | > 100 | > 100 | > 100 | > 100 |  |  |  |  | 
COc1ccc(C[C@@H]2COc3cc(OC)c(OC)c(OC)c3C2=O)cc1O | 85 | 0.035 |  | > 100 | Active | > 100 |  |  | 
COc1cc2c(cc1O)C[C@]21COc2cc(O)cc(O)c2C1=O | > 100 | > 100 | > 100 | > 100 |  |  |  |  | 
COc1cc(OC)c2c(c1)OC/C(=C\c1ccc(SC)cc1)C2=O | 2 | 2.5 |  | > 100 |  | 48 |  |  | 
COc1ccc(CC2COc3cc(OC)c(OC)c(OC)c3C2)cc1O (racemic) | 18 | 0.00023 |  | 52 |  | 0.00034 | Active |  | 
COc1ccc(/C=C2\COc3cc(OC(C)=O)c(O)c(O)c3C2=O)cc1OC(C)=O | 29 | 16 | 11 | 69 |  |  |  | Dose-dependent effect | 
COc1ccc(CC2COc3cc(OC)c(OC)c(OC)c3C2=O)cc1O (racemic) | > 100 | 0.21 |  | > 100 |  | > 100 |  |  | 
COc1c(O)cc2c(c1O)C(=O)[C@H](Cc1ccc(O)c(O)c1)CO2 | > 100 | > 100 |  | > 100 |  | > 100 |  |  | 
COc1ccc(C[C@]2(O)COc3cc(OC)cc(O)c3C2=O)cc1 | > 100 | 64 |  | > 100 |  | > 100 |  |  | 
O=Cc1ccc(O)cc1 [4-HYDROXYBENZALDEHYDE] | > 100 | > 100 | > 100 | > 100 |  |  |  |  | 
COc1ccc(C[C@@H]2COc3c(OC)c(O)cc(O)c3C2=O)cc1 | > 100 | > 100 |  | > 100 |  | > 100 |  |  | 
COc1ccc(/C=C2\COc3cc(OC(C)=O)cc(O)c3C2=O)cc1O | 58 | 18 | 26 | 67 |  |  |  | Dose-dependent effect | 
COc1c(O)cc2c(c1O)C(=O)[C@H](Cc1ccc(O)cc1)CO2 | > 100 | > 100 | > 100 | > 100 |  |  |  |  | 
CCOc1ccc(C(=O)/C=C/c2ccc(OC)c(OC)c2)c(O)c1C | > 100 | 3.9 |  | > 100 |  | > 100 |  |  | Active
COc1ccc(C[C@@H]2COc3cc(O)cc(O)c3C2=O)cc1 | > 100 | > 100 | > 100 | > 100 |  |  |  |  | 
COc1ccc(/C=C2\COc3cc(OC)c(OC)c(O)c3C2=O)cc1O | 2.4 | 0.26 |  | > 100 |  | 4.8 |  |  | Active
COc1ccc2c(c1OC)OC/C(=C\c1ccc(SC)cc1)C2=O | 11 | 3.6 |  | > 100 |  | > 100 |  |  | 
COc1cc(O)c2c(c1)OC[C@]1(Cc3c1cc(OC)c(OC)c3O)C2=O | > 100 | > 100 | > 100 | > 100 |  |  |  |  | 
COc1ccc(/C=C2\COc3cc(OC)c(OC)c(OC)c3C2=O)cc1O | 23 | 2.2 |  | 8.2 |  | 1.3 |  |  | 
O=C1c2c(O)cc(O)cc2OC[C@H]1Cc1ccc(O)c(O)c1 | > 100 | > 100 | > 100 | > 100 |  |  |  |  | 
COc1c(O)c(OC)c2c(c1O)OC[C@@H](Cc1ccc(O)cc1)C2=O | > 100 | > 100 |  | > 100 |  | > 100 |  |  | 
COc1cc2c(cc1O)C[C@]21COc2cc(OC(C)=O)cc(OC(C)=O)c2C1=O | > 100 | > 100 | > 100 | > 100 |  |  |  |  | 

SMILES | GI50 at 44 h [1] [µM] | GI50 [2] [µM] | GI50 at 44 h [3] [µM] | GI50 at 44 h [4] [µM] | inhibition (Homo sapiens [5]) | GI50 at 44 h [6] [µM] | inhibition (Homo sapiens [7]) | inhibition (Homo sapiens [8]) | inhibition (Homo sapiens [9])
CC(=O)Oc1cc(O)cc2c1C(=O)/C(=C/c1ccc(O)c(O)c1)CO2 | 2.5 | 1.4 | 5 | > 100 |  |  |  | Dose-dependent effect | 
COc1cc(O)cc2c1C(=O)/C(=C/c1ccc(O)c(O)c1)CO2 | > 100 | > 100 | > 100 | > 100 |  |  |  |  | 
COc1cc(OC(C)=O)cc2c1C(=O)/C(=C/c1ccc(OC(C)=O)cc1)CO2 | > 100 | 96 | 43 | > 100 |  |  |  |  | 
CC(=O)Oc1cc(C[C@H]2COc3cc(O)cc(O)c3C2=O)ccc1O | > 100 | > 100 | > 100 | > 100 |  |  |  |  | 
O=C1c2c(O)cc(O)cc2OC[C@H]1Cc1ccc(O)cc1 | > 100 | > 100 | > 100 | > 100 |  |  |  |  | 
COc1cc(O)cc(OC)c1C(=O)/C=C/c1ccc(O)cc1 | > 100 | > 100 | > 100 |  |  |  |  |  | 
O=C1c2c(O)cc(O)cc2OC[C@]12Cc1cc3c(cc12)OCO3 | > 100 | > 100 | > 100 | > 100 |  |  |  |  | 
COc1cc2c(c(OC)c1OC)C(=O)/C(=C/c1ccc(Cl)c(O)c1)CO2 | 13 | 0.11 |  | 3.6 |  | 0.73 |  |  | 
O=C1/C(=C/c2ccc(O)c(O)c2)COc2cc(O)cc(O)c21 | > 100 | > 100 |  | > 100 |  | > 100 |  |  | 
COc1ccc(C[C@]2(O)COc3cc(O)cc(O)c3C2=O)cc1 | > 100 | 74 |  | > 100 |  | > 100 |  |  | 
COc1ccc(C[C@H]2COc3cc(OC(C)=O)cc(OC(C)=O)c3C2=O)cc1O | > 100 | > 100 | 92 | > 100 |  |  |  |  | 
O=C1/C(=C/c2ccc(O)cc2)COc2cc(O)cc(O)c21 | > 100 | 60 |  | > 100 |  | > 100 |  |  | 
COc1ccc(CC2(O)COc3cc(O)cc(O)c3C2=O)cc1 (configuration not stated) | > 100 | > 100 | > 100 | > 100 |  |  |  |  | 
COc1ccc(/C=C2\COc3c(OC)c(O)cc(O)c3C2=O)cc1 | > 100 | > 100 |  | > 100 |  | > 100 |  |  | 
COc1cc2c(cc1O)[C@@]1(COc3cc(O)cc(O)c3C1=O)C2 | > 100 | > 100 | > 100 | > 100 |  |  |  |  | 
COc1c(O)cc2c(c1O)C(=O)/C(=C/c1ccc(O)c(O)c1)CO2 | > 100 | > 100 |  | > 100 |  | > 100 |  |  | 
COc1c(O)cc(O)c2c1OC[C@@H](Cc1ccc(O)cc1)C2=O | > 100 | 64 to 100 | > 100 | > 100 |  | > 100 |  |  | 
COc1cc(O)cc2c1C(=O)[C@H](Cc1ccc(O)c(O)c1)CO2 | 25 | > 100 | 14 | > 100 |  |  |  |  | 
COc1cc(O)cc2c1C(=O)[C@H](Cc1ccc(O)cc1)CO2 | > 100 | > 100 | > 100 | > 100 |  |  |  |  | 
COc1cc(O)c2c(c1)OC[C@]1(Cc3c1cc(OC)c(OC)c3OC)C2=O | > 100 | > 100 | > 100 | > 100 |  |  |  |  | 
COc1c(O)cc(O)c2c1OC/C(=C\c1ccc(O)cc1)C2=O | > 100 | 40 | > 100 | > 100 |  |  |  |  | 
COc1ccc(/C=C2\COc3cc(O)c(O)c(O)c3C2=O)cc1O | 23 | 17 | 41 | > 100 |  |  |  |  | 
